According to ChEMBL document CHEMBL3244011, “(Aryloxy)[p-(aryloxy)phenyl]- and (aryloxy)[p-(arylthio)phenyl]acetic acids and esters as hypolipidemic agents” (1979):

Legend:
Assay type in all cases: functional
Set-up in all cases: scale not given: the % may be the effect or the level left
Rattus norvegicus [1] = assay: Hypolipidemic activity in COBBS-CD rat assessed as reduction in serum sterol level at 0.1% administered with chow diet after 5 days relative to control
Outline: (§1)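 Male COBBS-CD rats, four per treated group and eight per control group. The compound was mixed into ground rat chow at 0.1, 0.03 or 0.01% w/w (about 100, 30 and 10 mg/kg). Control chow received only the mixing solvent (methanol-chloroform 1:3 v/v). Food and water were ad libitum for 5 days, then rats were decapitated and blood collected. Serum sterols were measured by an automated method and expressed relative to controls; ± values are SD.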

Rattus norvegicus [2] = assay: Hypolipidemic activity in COBBS-CD rat assessed as reduction in serum sterol level at 0.03% administered with chow diet after 5 days relative to control; outline: as §1
Rattus norvegicus [3] = assay: Hypolipidemic activity in COBBS-CD rat assessed as reduction in serum sterol level at 0.01% administered with chow diet after 5 days relative to control; outline: as §1
Rattus norvegicus [4] = assay: Hypolipidemic activity in COBBS-CD rat assessed as reduction in serum triglyceride level at 0.1% administered with chow diet after 5 days relative to control
Outline: (§2)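 The compound was given in ground chow at 0.1, 0.03 or 0.01% w/w (about 100, 30 and 10 mg/kg) to male COBBS-CD rats (n=4; solvent-chow controls n=8) for 5 days ad libitum. Rats were killed by decapitation and blood collected. Serum triglycerides were assayed by an automated method and compared with controls; ± values are SD.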

Rattus norvegicus [5] = assay: Hypolipidemic activity in COBBS-CD rat assessed as reduction in serum triglyceride level at 0.03% administered with chow diet after 5 days relative to control; outline: as §2
Rattus norvegicus [6] = assay: Hypolipidemic activity in COBBS-CD rat assessed as reduction in serum triglyceride level at 0.01% administered with chow diet after 5 days relative to control; outline: as §2

Row | SMILES | Activity (Rattus norvegicus [1]) | Activity (Rattus norvegicus [2]) | Activity (Rattus norvegicus [3]) | Activity (Rattus norvegicus [4]) | Activity (Rattus norvegicus [5]) | Activity (Rattus norvegicus [6])
1 | COC(=O)C(Oc1ccc(Cl)c2ccccc12)c1ccc(Oc2ccc(Cl)cc2)cc1 (stereo not given) | 11% | -3% | -18% | 32% | -8% | -15%
2 | COC(=O)C(Oc1ccc(Cl)cc1)c1ccc(Oc2ccc(Cl)cc2)cc1 (stereo not given) | 33% | 23% | 16% | 56% | 48% | 39%
3 | COC(=O)C(Oc1ccccc1)c1ccc(Oc2ccc(Cl)cc2)cc1 (stereo not given) | 31% | 18% | 18% | 68% | 67% | 77%
4 | COC(=O)C(Oc1ccc(C(C)(C)C)cc1)c1ccc(Oc2ccc(Cl)cc2)cc1 (stereo not given) | 20% | 20% | 27% | 57% | 53% | 41%
5 | COC(=O)C(Oc1cccc(C(F)(F)F)c1)c1ccc(Oc2ccc(Cl)cc2)cc1 (stereo not given) | 28% | 16% | -6% | 61% | 47% | 18%
6 | COC(=O)C(Oc1cccc(C(C)(C)C)c1)c1ccc(Oc2ccc(Cl)cc2)cc1 (stereo not given) | 41% | 20% | 23% | 63% | 49% | 41%
7 | COC(=O)C(Oc1cc(Cl)c(Cl)c(Cl)c1)c1ccc(Oc2ccc(Cl)cc2)cc1 (stereo not given) | 30% | -2% | 3% | 55% | 46% | 15%
8 | COC(=O)C(Oc1ccc(OCc2ccccc2)cc1)c1ccc(Oc2ccc(Cl)cc2)cc1 (stereo not given) | 30% | 26% | 13% | 57% | 37% | 29%
9 | O=C(O)C(Oc1ccc(Oc2ccccc2)cc1)c1ccc(Oc2ccc(Cl)cc2)cc1 (stereo not given) | 33% | 21% | 13% | 54% | 38% | 53%
10 | COC(=O)C(Oc1cc(C)c(Cl)c(C)c1)c1ccc(Oc2ccc(Cl)cc2)cc1 (stereo not given) | 21% | 22% | 0% | 66% | 49% | 33%
11 | COC(=O)C(Oc1ccc(C(C)(C)C)cc1Cl)c1ccc(Oc2ccc(Cl)cc2)cc1 (stereo not given) | 28% | 29% | 17% | 64% | 50% | 25%
12 | COC(=O)C(Oc1cc(Cl)cc(Cl)c1)c1ccc(Oc2ccc(Cl)cc2)cc1 (stereo not given) | 26% | 10% | -11% | 47% | 6% | -44%
13 | COC(=O)C(Oc1cccc2ccccc12)c1ccc(Oc2ccc(Cl)cc2)cc1 (stereo not given) | 4% | 3% |  | 39% | 36% | 
14 | COC(=O)C(Oc1ccc(C)c(C)c1)c1ccc(Oc2ccc(Cl)cc2)cc1 (stereo not given) | 46% | 28% | 18% | 63% | 45% | 23%
15 | COC(=O)C(Oc1cccc2c1CCCC2)c1ccc(Oc2ccc(Cl)cc2)cc1 (stereo not given) | 23% | 14% | 1% | 41% | -1% | -34%
16 | COC(=O)C(Oc1ccc2c(c1)CCC2)c1ccc(Oc2ccc(Cl)cc2)cc1 (stereo not given) | 25% | 30% | 26% | 52% | 51% | 37%
17 | COC(=O)C(Oc1ccc2ccccc2c1)c1ccc(Oc2ccc(Cl)cc2)cc1 (stereo not given) | 32% | 15% | 10% | 55% | 44% | 32%
18 | COC(=O)C(Oc1ccc(C(F)(F)F)cc1)c1ccc(Oc2ccc(Cl)cc2)cc1 (stereo not given) | 20% | 28% | 24% | 53% | 51% | 60%
19 | COC(=O)C(Oc1ccc2c(c1)CCCC2)c1ccc(Oc2ccc(Cl)cc2)cc1 (stereo not given) | 42% | 26% | 24% | 47% | 35% | 8%

Row | SMILES | Activity (Rattus norvegicus [1]) | Activity (Rattus norvegicus [2]) | Activity (Rattus norvegicus [3]) | Activity (Rattus norvegicus [4]) | Activity (Rattus norvegicus [5]) | Activity (Rattus norvegicus [6])
20 | COC(=O)C(Oc1ccc(Cl)c2c1CCCC2)c1ccc(Oc2ccc(Cl)cc2)cc1 (stereo not given) | 25% | 30% | -1% | 54% | 28% | 24%
21 | COC(=O)C(Oc1ccc(C2(C)CCCCC2)cc1)c1ccc(Oc2ccc(Cl)cc2)cc1 (stereo not given) | 18% | 13% | 26% | 65% | 70% | 64%
22 | COC(=O)C(Oc1ccc(C23CC4CC(CC(C4)C2)C3)cc1)c1ccc(Oc2ccc(Cl)cc2)cc1 (stereo not given) | 3% | 16% | 14% | 17% | 29% | 11%
23 | O=C(O)C(Oc1ccc(Cl)cc1)c1ccc(Oc2ccc(Cl)cc2)cc1 (stereo not given) | 31% | 23% | 12% | 60% | 50% | 34%
24 | CCOC(=O)C(Oc1ccc(Cl)cc1)c1ccc(Oc2ccc(Cl)cc2)cc1 (stereo not given) | 25% | 25% | 18% | 60% | 51% | 40%
25 | COC(=O)C(Oc1ccc(F)cc1)c1ccc(Oc2ccc(C#N)cc2)cc1 (stereo not given) | 33% | 19% | 13% | 60% | 31% | 38%
26 | COC(=O)C(Oc1ccc(Cl)cc1)c1ccc(Oc2ccc(S(C)(=O)=O)cc2)cc1 (stereo not given) | 15% | -1% | 8% | 22% | -11% | 11%
27 | COC(=O)C(Oc1ccc(F)cc1)c1ccc(Oc2ccc(S(C)(=O)=O)cc2)cc1 (stereo not given) | 10% | -1% | -3% | 3% | -8% | 16%
28 | COC(=O)C(Oc1ccc(C(C)(C)C)cc1)c1ccc(Oc2ccc(NC(C)=O)cc2)cc1 (stereo not given) | 16% | 18% | 5% | 55% | 50% | 44%
29 | O=C(O)C(Oc1ccccc1)c1ccc(Oc2ccccc2)cc1 (stereo not given) | 22% | 15% | 21% | 51% | 37% | 3%
30 | COC(=O)C(Oc1ccc(C(C)(C)C)cc1)c1ccc(Oc2ccc(Cl)c3ccccc23)cc1 (stereo not given) | 23% | 24% | 16% | 56% | 39% | 29%
31 | COC(=O)C(Oc1ccc(F)cc1)c1ccc(Oc2cccc(C(F)(F)F)c2)cc1 (stereo not given) | 32% | 6% | 4% | 48% | 27% | 45%
32 | COC(=O)C(Oc1cccc(C(F)(F)F)c1)c1ccc(Oc2ccc(C(C)(C)C)cc2)cc1 (stereo not given) | 13% | -4% | -5% | 19% | -18% | -12%
33 | COC(=O)C(Oc1ccc(C2CCCCC2)cc1)c1ccc(Oc2ccc(C(C)(C)C)cc2)cc1 (stereo not given) | 33% | 16% | -5% | 52% | 49% | 29%
34 | COC(=O)C(Oc1ccc(Cl)cc1)c1ccc(Sc2ccc(Cl)cc2)cc1 (stereo not given) | 25% | 25% | 17% | 64% | 62% | 66%
35 | COC(=O)C(Oc1ccc(C(C)(C)C)cc1)c1ccc(Sc2ccc(Cl)cc2)cc1 (stereo not given) | 12% | 27% | 10% | 59% | 56% | 45%
36 | COC(=O)C(Oc1ccc(Cl)cc1)(C(=O)OC)c1ccc(Oc2ccc(Cl)cc2)cc1 | 32% | 25% | 9% | 63% | 48% | -2%
37 | COC(=O)C(Oc1ccc(Cl)cc1)c1ccc([S+]([O-])c2ccc(Cl)cc2)cc1 (stereo not given) | 31% | 11% | 15% | 55% | 35% | 12%
